Test results: ChEMBL document CHEMBL4732187, “Tetrahydroindazole inhibitors of CDK2/cyclin complexes” (Eur J Med Chem, 2021)
Active and inactive are the calls of the source. No cut-off for these calls is given here.

Columns and labels:
CDK2/Cyclin A2 = CDK2/Cyclin A2 (Homo sapiens, UniProt P24941); experiment: Inhibition of human N-terminal GST-tagged CDK2 (1 to 298 residues)/Cyclin A (174 to 432 residues) expressed in Escherichia coli Turner (DE3) cells assessed as reduction in ADP formation using PKTPKKAKKL as substrate by resorufin dye based fluorescence assay
[1] = Permeability across apical to basolateral side in MDCK cells assessed as drug recovery at 1 uM after 2 hrs by LC-MS/MS analysis; assay type: ADME, cell-based, Canis lupus familiaris; conditions: dog
How it was run: (§1)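 MDCK monolayers were washed twice with pre-warmed HBSS (10 mM HEPES, pH 7.4) and equilibrated for 30 min at 37 °C. Compound at 1 μM in HBSS (0.5% DMSO final) was added to the apical or the basolateral donor side. After 2 h at 37 °C, donor and receiver samples were quenched in cold methanol with internal standards and analysed by LC-MS/MS. Runs were in duplicate; 100 μM Lucifer Yellow checked monolayer integrity.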

[2] = Apparent permeability across apical to basolateral side in MDCK cells at 1 uM after 2 hrs by LC-MS/MS analysis; assay type: ADME, cell-based, Canis lupus familiaris; conditions: dog; how it was run: as §1
[3] = Efflux ratio of apparent permeability across basolateral to apical side over apical to basolateral side in MDCK cells at 1 uM after 2 hrs by LC-MS/MS analysis; assay type: ADME, cell-based, Canis lupus familiaris; conditions: dog
How it was run: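 MDCK monolayers washed twice with pre-warmed HBSS (10 mM HEPES, pH 7.4) and equilibrated 30 min at 37 °C. 1 μM working solution (0.5% DMSO final) added to apical or basolateral donor side, 37 °C for 2 h, run in duplicate. Donor and receiver samples quenched in cold methanol with internal standards and quantified by LC-MS/MS. Monolayer integrity checked by Lucifer Yellow (100 μM) leakage.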

[4] = Apparent permeability across basolateral to apical side in MDCK cells at 1 uM after 2 hrs by LC-MS/MS analysis; assay type: ADME, cell-based, Canis lupus familiaris; conditions: dog; how it was run: as §1
[5] = Permeability across basolateral to apical side in MDCK cells at 1 uM after 2 hrs by LC-MS/MS analysis; assay type: ADME, cell-based, Canis lupus familiaris; conditions: dog; how it was run: as §1
[6] = biological target: Cyclin-dependent kinase 2/cyclin E1 (Homo sapiens, UniProt P24941); experiment: Inhibition of CDK2/Cyclin E (unknown origin) using histone H1 as substrate preincubated for 20 mins followed by 33P-ATP addition and measured after 2 hrs by filter binding method; assay type: protein-complex assay
MCF7 = experiment: Antiproliferative activity against human MCF7 cells assessed as reduction in cell viability up to 200 uM after 72 hrs by alamarBlue assay; assay type: functional, cell-based; conditions: dose microM <=200, time 72.0 hrs
How it was run: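 MCF-7 cells seeded at 5000 per well and incubated overnight at 37 °C, 5% CO₂, then exposed to 8 concentrations from 0.00256 μM to 200 μM for 72 h. alamarBlue was then added and incubated 90 min at 37 °C. Proliferating cells were read by fluorescence (ex 530 nm, em 590 nm). Staurosporine served as positive control.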

[7] = biological target: Cyclin-dependent kinase 2 (Homo sapiens, UniProt P24941); experiment: Binding affinity to T7-tagged CDK2 (unknown origin) expressed in bacteriophage infected Escherichia coli BL21 incubated for 1 hr by magnetic beads based qPCR anlaysis
CDK2/Cyclin A1 = CDK2/Cyclin A1 (Homo sapiens, UniProt P24941); experiment: Inhibition of CDK2/Cyclin A1 (unknown origin) using histone H1 as substrate preincubated for 20 mins followed by 33P-ATP addition and measured after 2 hrs by filter binding method; assay type: protein-complex assay
CDK2/Cyclin O = CDK2/Cyclin O (Homo sapiens, UniProt P22674+P24941); experiment: Inhibition of CDK2/Cyclin-O (unknown origin) using histone H1 as substrate preincubated for 20 mins followed by 33P-ATP addition and measured after 2 hrs by filter binding method; assay type: protein-complex assay

Compound	IC50 (CDK2/Cyclin A2)	further results
Cc1ccc(-n2nc(C)c3c2C(Br)C(C)(C)CC3=O)nc1 (stereo not drawn)	7.5 µM	–
Cc1nn(-c2ccc(C(F)(F)F)cn2)c2c1C(=O)CC(C)(C)C2Br (stereo not drawn)	6.7 µM	–
Cc1nn(-c2ccccn2)c2c1C(=O)CC(C)(C)C2F (stereo not drawn)	21 µM	–
Cc1nn(-c2ccccn2)c2c1C(=O)CC(C(C)C)C2Br (trans isomer)	130 µM	–
Cc1nn(-c2ccccn2)c2c1C(=O)CC(C(C)C)C2Br (stereo in doubt)	470 µM	–
Cc1nn(-c2ncccc2C(F)(F)F)c2c1C(=O)CC(C)(C)C2Br (stereo not drawn)	460 µM	–
COC1c2c(c(C)nn2-c2ccccn2)C(=O)CC1(C)C (stereo not drawn)	46 µM	–
Cc1nn(-c2ccc(NS(C)(=O)=O)cn2)c2c1C(=O)CC(C)(C)C2Br (stereo not drawn)	19 µM	–
CC1(C)CC(=O)c2cnn(-c3ccccn3)c2C1Br (stereo not drawn)	160 µM	–
Cc1nn(-c2ccccn2)c2c1C(=O)CC(C)(C)C2	110 µM	–
COc1cccc(-n2nc(C)c3c2C(Br)C(C)(C)CC3=O)n1 (stereo not drawn)	2.1 µM	–
CC(C)Cc1nn(-c2ccccn2)c2c1C(=O)CC(C)(C)C2Br (stereo not drawn)	820 µM	–
Cc1nn(-c2ccc([N+](=O)[O-])cn2)c2c1C(=O)CC(C)(C)C2Br (stereo not drawn)	3.1 µM	–
COCCc1ccc(OCC(O)CNC(C)C)cc1 (stereo not drawn) [METOPROLOL]	–	Drug recovery [1]: 90.7%; Papp A→B at 2 h, 1 µM [2]: 26.9 ×10⁻⁶ cm/s; Ratio [3]: 0.79; Papp B→A at 2 h, 1 µM [4]: 21.2 ×10⁻⁶ cm/s; Drug recovery [5]: 90.4%
Cc1nn(-c2ccncc2)c2c1C(=O)CC(C)(C)C2Br (stereo not drawn)	10.5 µM	–
Cc1nn(-c2ccc(NS(N)(=O)=O)cn2)c2c1C(=O)CC(C)(C)C2Br (stereo not drawn)	2.4 µM	–
CC1(C)CC(=O)c2cnn(-c3ccccn3)c2C1	> 1000 µM	–
Cc1nn(-c2ccccn2)c2c1C(=O)CCC2Br (stereo not drawn)	130 µM	–
Cc1nn(-c2ccccn2)c2c1C(=O)CC(C)C2Br (stereo in doubt)	4.8 µM	–
C[C@H]1O[C@@H](O[C@H]2[C@@H](O)C[C@H](O[C@H]3[C@@H](O)C[C@H](O[C@H]4CC[C@@]5(C)[C@H](CC[C@@H]6[C@@H]5C[C@@H](O)[C@]5(C)[C@@H](C7=CC(=O)OC7)CC[C@]65O)C4)O[C@@H]3C)O[C@@H]2C)C[C@H](O)[C@@H]1O [DIGOXIN]	–	Drug recovery [1]: 77.1%; Drug recovery [5]: 83.7%
Cc1cccnc1-n1nc(C)c2c1C(Br)C(C)(C)CC2=O (stereo not drawn)	> 1000 µM	–
Cc1nn(-c2ccccn2)c2c1/C(=N/O)CC(C)(C)C2Br (stereo not drawn)	59 µM	–
Cc1nn(-c2ccccn2)c2c1C(=O)CC(C)(C)C2Sc1ccccc1 (stereo not drawn)	12 µM	–
Cc1nn(-c2ccccn2)c2c1C(=O)CC(C)(C)C2N(C)C (stereo not drawn)	630 µM	–
Cc1nn(-c2ccc(Cl)nn2)c2c1C(=O)CC(C)(C)C2Br (stereo not drawn)	26 µM	–
Cc1nn(-c2ccccn2)c2c1C(=O)CC(C)(C)C2N=[N+]=[N-] (stereo not drawn)	4.5 µM	–

Compound	IC50 (CDK2/Cyclin A2)	further results
Cc1nn(-c2ccccn2)c2c1C(=O)CC(C)(C)C2S(=O)(=O)c1ccccc1 (stereo not drawn)	107 µM	–
Cc1nn(-c2ccccn2)c2c1C(=O)CC(C)(C)C2Cl (stereo not drawn)	4.9 µM	–
Cc1nn(-c2nccs2)c2c1C(=O)CC(C)(C)C2Br (stereo not drawn)	2.2 µM	IC50 [6]: 0.0023 µM; Activity (MCF7): inactive; Kd [7]: 4.8 µM; IC50 (CDK2/Cyclin A1): 0.0243 µM; IC50 (CDK2/Cyclin O): 0.0331 µM
Cc1nn(CCC#N)c2c1C(=O)CC(C)(C)C2Br (stereo not drawn)	> 1000 µM	–
Cc1nn(-c2ccccn2)c2c1NC(=O)CC(C)(C)C2	> 1000 µM	–
Cc1nn(-c2ccc3ccccc3c2)c2c1C(=O)CC(C)(C)C2Br (stereo not drawn)	37 µM	–
Cc1nn(-c2ncccc2C(F)(F)F)c2c1C(=O)C(Br)C(C)(C)C2 (stereo not drawn)	230 µM	–
Cc1nn(S(=O)(=O)c2ccc([N+](=O)[O-])cc2)c2c1C(=O)CC(C)(C)C2Br (stereo not drawn)	> 1000 µM	–
Cc1nn(-c2ccccn2)c2c1C(=O)CC(C)(C)C2O (stereo not drawn)	110 µM	–
Cc1nn(-c2ccccn2)c2c1C(=O)CC(c1ccccc1)C2Br (stereo not drawn)	> 1000 µM	–
CC(=O)Nc1ccc(-n2nc(C)c3c2C(Br)C(C)(C)CC3=O)nc1 (stereo not drawn)	3.6 µM	–
Cc1nn(-c2cnccn2)c2c1C(=O)CC(C)(C)C2Br (stereo not drawn)	97 µM	–
Cc1nn(-c2ccc(N)cn2)c2c1C(=O)CC(C)(C)C2Br (stereo not drawn)	4.6 µM	–
Cc1ccc(NC(=O)c2ccc(CN3CCN(C)CC3)cc2)cc1Nc1nccc(-c2cccnc2)n1 [IMATINIB]	–	Drug recovery [1]: 56.6%; Drug recovery [5]: 69.9%
Cc1cccnc1-n1nc(C)c2c1CC(C)(C)C(Br)C2=O (stereo not drawn)	180 µM	–
Cc1nn(-c2ccncn2)c2c1C(=O)CC(C)(C)C2Br (stereo not drawn)	1.5 µM	IC50 [6]: 0.0089 µM; Activity (MCF7): inactive; Kd [7]: 4.5 µM; IC50 (CDK2/Cyclin A1): 0.0464 µM; IC50 (CDK2/Cyclin O): 0.0416 µM
Cc1nn(-c2ncccn2)c2c1C(=O)CC(C)(C)C2Br (stereo not drawn)	9.3 µM	–
Cc1nn(-c2ccc(Cl)cn2)c2c1C(=O)CC(C)(C)C2Br (stereo not drawn)	3 µM	–
Cc1nn(-c2ccccn2)c2c1C(=O)CC(C)C2Br (cis isomer)	31 µM	–
Cc1nn(-c2ccccn2)c2c1C(=O)NCC(C)(C)C2	> 1000 µM	–
Cc1nn(-c2ccccn2)c2c1C(O)CC(C)(C)C2Br (stereo not drawn)	560 µM	–
Cc1nn(-c2ccccn2)c2c1C(=O)CC(C)(C)C2N (stereo not drawn)	350 µM	–
Cc1nn(-c2ccccn2)c2c1C(=O)CC(C)(C)C2C (stereo not drawn)	200 µM	–
Cc1nn(-c2nc3ccccc3s2)c2c1C(=O)CC(C)(C)C2Br (stereo not drawn)	> 1000 µM	–
COC(=O)CC(=O)Nc1ccc(-n2nc(C)c3c2C(Br)C(C)(C)CC3=O)nc1 (stereo not drawn)	2.7 µM	–
Cc1nn(-c2ccccn2)c2c1C(=O)NCC(C)(C)C2Br (stereo not drawn)	12 µM	–
